# Columns and labels:
# Calu-1 [1] = test: Anticancer activity against human Calu1 cells at 500 nM after 48 hrs by propidium iodide fluorescence assay; type: functional
# In short: (§1)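 Propidium iodide DNA-fluorescence assay. Seeding 3000–7500 cells/well, 24 h recovery at 37 °C in 5% CO₂. Compounds in 0.1% DMSO added to triplicate wells at 10 µM. Flavopiridol 700 nM and gemcitabine 500 nM as reference inhibitors. Plates frozen at −80 °C for 24 h, thawed to room temperature, fluorescence read at excitation 530 nm and emission 620 nm. Percent cytotoxicity calculated.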
# ACHN [2] = test: Anticancer activity against human ACHN cells at 500 nM after 48 hrs by propidium iodide fluorescence assay; type: functional; in short: as §1
# PANC-1 [3] = test: Anticancer activity against human PANC1 cells at 500 nM after 48 hrs by propidium iodide fluorescence assay; type: functional; in short: as §1
# NCI-H460 [4] = test: Anticancer activity against human H460 cells at 500 nM after 48 hrs by propidium iodide fluorescence assay; type: functional; in short: as §1
# HCT-116 [5] = test: Anticancer activity against human HCT116 cells at 500 nM after 48 hrs by propidium iodide fluorescence assay; type: functional; in short: as §1
# Penicillium chrysogenum = test: Antifungal activity against Penicillium chrysogenum MTCC 1996 at 100 ug/ml after 48 hrs agar diffusion method; type: functional; details: MTCC 1996, 48 h, read-out: IZ
# In short: (§2)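 Fungal spore suspensions in sterile distilled water adjusted to 10⁶ cfu/mL; 0.1 mL spread on Sabouraud dextrose agar. Wells of 6 mm filled with 0.1 mL compound dilution in DMSO. DMSO (1%) control; nystatin (30 µg/mL) reference. Duplicate plates incubated at 28 °C for 48 h. Activity read as inhibition zone diameter in mm.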
# Staphylococcus aureus [6] = test: Antibacterial activity against Staphylococcus aureus MTCC 96 after 24 hrs; type: functional; details: MTCC 96, 24 h
# In short: (§3)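 Agar well diffusion on Mueller Hinton agar seeded with 0.1 mL of a 10⁵ cfu/mL suspension in 0.85% saline. Compounds dissolved in DMSO, final concentrations 25–250 µg/mL, 0.1 mL loaded per 6 mm well. DMSO (1%) control; tetracycline (10 µg/mL) reference. Duplicate plates incubated 24 h at 37 °C. Inhibition zone read in mm. MIC taken as lowest concentration giving complete growth inhibition.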
# Aspergillus flavus = test: Antifungal activity against Aspergillus flavus MTCC 2501 at 100 ug/ml after 48 hrs agar diffusion method; type: functional; details: MTCC 2501, 48 h, read-out: IZ; in short: as §2
# Staphylococcus aureus [7] = test: Antibacterial activity against Staphylococcus aureus MTCC 96 at 50 ug/ml after 24 hrs agar diffusion method; type: functional; details: MTCC 96, 24 h, read-out: IZ; in short: as §3
# Klebsiella pneumoniae [8] = test: Antibacterial activity against Klebsiella pneumoniae NCIM 2957 after 24 hrs; type: functional; details: NCIM 2957, 24 h; in short: as §3
# THP-1 [9] = test: Cytotoxicity against human THP1 cells assessed as CCK8 release at 10 uM after 24 hrs by ELISA; type: cell-based; details: thp-1, 24 h
# In short: (§4)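 Same THP-1 cytokine-assay cells, with compounds in 0.5% DMSO and LPS stimulation, were scored in parallel for cytotoxicity by CCK-8.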
# ACHN [10] = test: Anticancer activity against human ACHN cells at 10 uM after 48 hrs by propidium iodide fluorescence assay; type: functional; in short: as §1
# Escherichia coli [11] = test: Antibacterial activity against Escherichia coli MTCC 1650 at 50 ug/ml after 24 hrs agar diffusion method; type: functional; details: MTCC 1650, 24 h, read-out: IZ; in short: as §3
# Candida albicans = test: Antifungal activity against Candida albicans MTCC 227 at 100 ug/ml after 48 hrs agar diffusion method; type: functional; details: MTCC 227, 48 h, read-out: IZ; in short: as §2
# Proteus vulgaris [12] = test: Antibacterial activity against Proteus vulgaris MTCC 1771 after 24 hrs; type: functional; details: MTCC 1771, 24 h; in short: as §3
# THP-1 [13] = test: Antiinflammatory activity in human THP1 cells assessed as inhibition of LPS-induced TNFalpha release at 10 uM after 24 hrs by ELISA; type: functional; details: THP-1, 24 h
# In short: (§5)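 THP-1 cells grown in RPMI 1640 with 10% FBS, penicillin and streptomycin, then PMA-differentiated. Compounds in 0.5% DMSO preincubated 30 min at 37 °C before LPS (E. coli 0127:B8) stimulation. TNF-α and IL-6 release measured by kit per the manufacturer (BD Biosciences). Percent inhibition calculated relative to control. Dexamethasone 1 µM as reference.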
# Bacillus subtilis [14] = test: Antibacterial activity against Bacillus subtilis MTCC 1789 at 50 ug/ml after 24 hrs agar diffusion method; type: functional; details: MTCC 1789, 24 h, read-out: IZ; in short: as §3
# Proteus vulgaris [15] = test: Antibacterial activity against Proteus vulgaris MTCC 1771 at 50 ug/ml after 24 hrs agar diffusion method; type: functional; details: MTCC 1771, 24 h, read-out: IZ; in short: as §3
# Trichoderma viride = test: Antifungal activity against Trichoderma viride MTCC 167 at 100 ug/ml after 48 hrs agar diffusion method; type: functional; details: MTCC 167, 48 h, read-out: IZ; in short: as §2
# Calu-1 [16] = test: Anticancer activity against human Calu1 cells at 10 uM after 48 hrs by propidium iodide fluorescence assay; type: functional; in short: as §1
# NCI-H460 [17] = test: Anticancer activity against human H460 cells at 10 uM after 48 hrs by propidium iodide fluorescence assay; type: functional; in short: as §1
# Klebsiella pneumoniae [18] = test: Antibacterial activity against Klebsiella pneumoniae NCIM 2957 at 50 ug/ml after 24 hrs agar diffusion method; type: functional; details: NCIM 2957, 24 h, read-out: IZ; in short: as §3
# HCT-116 [19] = test: Anticancer activity against human HCT116 cells at 10 uM after 48 hrs by propidium iodide fluorescence assay; type: functional; in short: as §1
# Escherichia coli [20] = test: Antibacterial activity against Escherichia coli MTCC 1650 after 24 hrs; type: functional; details: MTCC 1650, 24 h; in short: as §3
# Aspergillus niger = test: Antifungal activity against Aspergillus niger MTCC 1781 at 100 ug/ml after 48 hrs agar diffusion method; type: functional; details: MTCC 1781, 48 h, read-out: IZ; in short: as §2
# PANC-1 [21] = test: Anticancer activity against human PANC1 cells at 10 uM after 48 hrs by propidium iodide fluorescence assay; type: functional; in short: as §1
# THP-1 [22] = test: Antiinflammatory activity in human THP1 cells assessed as inhibition of LPS-induced IL6 release at 10 uM after 24 hrs by ELISA; type: functional; details: THP-1, 24 h; in short: as §5
# Bacillus subtilis [23] = test: Antibacterial activity against Bacillus subtilis MTCC 1789 after 24 hrs; type: functional; details: MTCC 1789, 24 h; in short: as §3
# PANC-1 [24] = test: Anticancer activity against human PANC1 cells at 700 nM after 48 hrs by propidium iodide fluorescence assay; type: functional; in short: as §1
# HCT-116 [25] = test: Anticancer activity against human HCT116 cells at 700 nM after 48 hrs by propidium iodide fluorescence assay; type: functional; in short: as §1
# NCI-H460 [26] = test: Anticancer activity against human H460 cells at 700 nM after 48 hrs by propidium iodide fluorescence assay; type: functional; in short: as §1
# ACHN [27] = test: Anticancer activity against human ACHN cells at 700 nM after 48 hrs by propidium iodide fluorescence assay; type: functional; in short: as §1
# Calu-1 [28] = test: Anticancer activity against human Calu1 cells at 700 nM after 48 hrs by propidium iodide fluorescence assay; type: functional; in short: as §1
# THP-1 [29] = test: Cytotoxicity against human THP1 cells assessed as CCK8 release at 1 uM after 24 hrs by ELISA; type: cell-based; details: thp-1, 24 h; in short: as §4
# THP-1 [30] = test: Antiinflammatory activity in human THP1 cells assessed as inhibition of LPS-induced IL6 release at 1 uM after 24 hrs by ELISA; type: functional; details: THP-1, 24 h; in short: as §5
# THP-1 [31] = test: Antiinflammatory activity in human THP1 cells assessed as inhibition of LPS-induced TNFalpha release at 1 uM after 24 hrs by ELISA; type: functional; details: THP-1, 24 h; in short: as §5
MIC (Staphylococcus aureus [6]),MIC (Klebsiella pneumoniae [8]),MIC (Proteus vulgaris [12]),MIC (Escherichia coli [20]),Compound,zone of inhibition at 100 µg/mL (Penicillium chrysogenum),zone of inhibition at 100 µg/mL (Aspergillus flavus),zone of inhibition at 50 µg/mL (Staphylococcus aureus [7]),Activity (THP-1 [9]),Activity (ACHN [10]),zone of inhibition at 50 µg/mL (Escherichia coli [11]),zone of inhibition at 100 µg/mL (Candida albicans),inhibition at 10 µM (THP-1 [13]),zone of inhibition at 50 µg/mL (Bacillus subtilis [14]),zone of inhibition at 50 µg/mL (Proteus vulgaris [15]),zone of inhibition at 100 µg/mL (Trichoderma viride),Activity (Calu-1 [16]),Activity (NCI-H460 [17]),zone of inhibition at 50 µg/mL (Klebsiella pneumoniae [18]),Activity (HCT-116 [19]),zone of inhibition at 100 µg/mL (Aspergillus niger),other results
,,,,Nc1ccn([C@@H]2O[C@H](CO)[C@@H](O)C2(F)F)c(=O)n1 [GEMCITABINE],,,,,,,,,,,,,,,,,Activity (Calu-1 [1]): 70%; Activity (ACHN [2]): 70%; Activity (PANC-1 [3]): 71%; Activity (NCI-H460 [4]): 68%; Activity (HCT-116 [5]): 76%
50 µg/mL,50 µg/mL,50 µg/mL,50 µg/mL,COc1ccc(/C(Cl)=C/C=C/C(=O)c2ccc(OC)cc2OC)cc1,12 mm,12 mm,12 mm,0%,33%,14 mm,8 mm,0%,20 mm,15 mm,14 mm,31%,33%,12 mm,31%,15 mm,Activity (PANC-1 [21]): 31%; inhibition at 10 µM (THP-1 [22]): 49%; MIC (Bacillus subtilis [23]): 50 µg/mL
,,,,CN1CC[C@H](c2c(O)cc(O)c3c(=O)cc(-c4ccccc4Cl)oc23)[C@H](O)C1 [ALVOCIDIB],,,,,,,,,,,,,,,,,Activity (PANC-1 [24]): 75%; Activity (HCT-116 [25]): 71%; Activity (NCI-H460 [26]): 84%; Activity (ACHN [27]): 68%; Activity (Calu-1 [28]): 68%
,,,,C[C@@H]1C[C@H]2[C@@H]3CCC4=CC(=O)C=C[C@]4(C)[C@@]3(F)[C@@H](O)C[C@]2(C)[C@@]1(O)C(=O)CO [DEXAMETHASONE],,,,,,,,,,,,,,,,,Activity (THP-1 [29]): 0%; inhibition at 1 µM (THP-1 [30]): 84%; inhibition at 1 µM (THP-1 [31]): 73%
50 µg/mL,50 µg/mL,50 µg/mL,50 µg/mL,COc1ccc(C(=O)/C=C/C=C(\Cl)c2ccc(Br)cc2)c(OC)c1,16 mm,18 mm,12 mm,0%,39%,13 mm,12 mm,0%,16 mm,10 mm,16 mm,27%,16%,18 mm,22%,12 mm,Activity (PANC-1 [21]): 33%; inhibition at 10 µM (THP-1 [22]): 36%; MIC (Bacillus subtilis [23]): 50 µg/mL

# Reference: ChEMBL document CHEMBL1157556, “Synthesis and biological screening of a combinatorial library of beta-chlorovinyl chalcones as anticancer, anti-inflammatory and antimicrobial agents” (Bioorg Med Chem, 2010)
